Experiment [1] in a line: Her2 expression decrease, cell viability multiplex – SKBR3 breast tumor cells, AlphaScreen, ATP viability, primary screen (AID 461).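 On Her2 level: lower value means less Her2 protein in the cells.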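 On viability: percent of carrier control wells set as 100% viability.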 Conditions: SKBR3 Her2 protein level, 18-24 h, measured here: SKBR3 viability, ATP luminescence, at 10 µM.
In experiment [2] the target is Receptor tyrosine-protein kinase erbB-2 (Homo sapiens) (UniProt P04626). The experiment is described as above. The conditions noted are these: 18-24 h, at 10 µM, stronger effect = lower value.
Chain of Receptor tyrosine-protein kinase erbB-2 (Homo sapiens) (P04626 whole entry, looked up): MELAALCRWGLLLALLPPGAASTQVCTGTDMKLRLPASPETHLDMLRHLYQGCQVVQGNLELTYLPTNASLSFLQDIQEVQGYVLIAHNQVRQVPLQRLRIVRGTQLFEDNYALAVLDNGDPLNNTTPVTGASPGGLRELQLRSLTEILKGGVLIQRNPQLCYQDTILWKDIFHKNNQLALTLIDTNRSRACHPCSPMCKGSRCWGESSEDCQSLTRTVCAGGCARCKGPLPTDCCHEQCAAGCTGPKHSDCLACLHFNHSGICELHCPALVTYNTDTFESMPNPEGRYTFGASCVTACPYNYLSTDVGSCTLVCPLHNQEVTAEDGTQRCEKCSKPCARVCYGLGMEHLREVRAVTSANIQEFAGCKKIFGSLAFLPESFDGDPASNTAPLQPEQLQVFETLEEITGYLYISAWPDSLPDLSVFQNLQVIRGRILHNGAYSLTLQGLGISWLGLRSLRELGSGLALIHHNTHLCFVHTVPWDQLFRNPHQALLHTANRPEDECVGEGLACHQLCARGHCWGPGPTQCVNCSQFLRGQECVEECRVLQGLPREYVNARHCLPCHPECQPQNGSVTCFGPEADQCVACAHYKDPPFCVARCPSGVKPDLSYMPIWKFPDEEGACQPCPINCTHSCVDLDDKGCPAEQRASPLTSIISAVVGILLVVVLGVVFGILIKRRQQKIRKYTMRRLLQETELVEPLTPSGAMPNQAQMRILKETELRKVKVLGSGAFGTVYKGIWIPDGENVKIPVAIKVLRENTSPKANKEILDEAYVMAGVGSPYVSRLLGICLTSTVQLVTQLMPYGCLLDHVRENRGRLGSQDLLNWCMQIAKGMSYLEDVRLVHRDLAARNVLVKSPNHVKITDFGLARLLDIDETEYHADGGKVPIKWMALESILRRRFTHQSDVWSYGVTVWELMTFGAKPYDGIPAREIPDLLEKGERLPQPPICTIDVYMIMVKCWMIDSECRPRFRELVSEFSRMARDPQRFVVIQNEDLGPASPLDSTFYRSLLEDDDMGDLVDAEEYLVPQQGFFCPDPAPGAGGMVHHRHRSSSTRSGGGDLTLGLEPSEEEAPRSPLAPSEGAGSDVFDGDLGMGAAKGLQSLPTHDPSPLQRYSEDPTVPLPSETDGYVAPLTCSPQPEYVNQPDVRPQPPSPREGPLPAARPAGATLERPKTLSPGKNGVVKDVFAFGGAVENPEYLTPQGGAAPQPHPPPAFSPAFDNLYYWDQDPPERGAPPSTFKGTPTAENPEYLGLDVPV
A short description of experiment [3]: reduced viability of SK-BR-3 breast cancer cells – cell-based, 24 h, human, pilot screen (AID 572;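 active means viability at or below 10% of carrier control in both of two separate runs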;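 further: compound exposure lasted between 18 and 24 h rather than exactly 24 h; 100% = carrier-treated control wells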). Conditions: SK-BR-3 viability, CellTiter-Glo luminescence, at 10 µM, stronger effect = lower value. In general terms: Cellular ATP, detected with luciferase, serves as a proxy for viable cell number.
Experiment [4] in a line: HUVEC growth inhibition – cell-based, human, primary screen (AID 575;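 active means viability at or below 30% in both replicate assays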;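 further: 100% = median of untreated cell wells with 0.1% DMSO on each plate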). The conditions noted are these: HUVEC proliferation, CellTiter-Glo luminescence, 72 h; at 10 µM; stronger effect = lower value. Summed up:
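System – primary HUVEC, no more than 12 passages · Medium – Low-serum (2% FBS) EBM, supplemented · Times – 72 h exposure, 37 °C, 5% CO2, 30 min RT equilibration · Measured by – luminescent ATP assay · Read-out – % viability relative to median vehicle-well signal on each plate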

Experiment [5] can be described thus: H69AR cell proliferation blockers – human, duplicate replicates, primary screen (AID 580;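 active means viability at or under a set limit in both replicates, limit being median viability minus 3 SD, cut at about 48% in these data, passing the limit was not always enough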;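 further: 100% = mean luminescence of untreated wells and 0% = no signal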). The conditions noted are these: H69AR lung tumor cells viability, ATP luminescence, 72 h; at 10 µM; stronger effect = lower value.
Experiment [6] can be described thus: MRP1 drug-resistance reversers in H69AR cells – cell-based, doxorubicin co-treatment, pilot screen (AID 601;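 active means viability loss from added drug above about 55%, and viability with drug at most 40%, in both replicates, limit read from the data, passing the limit was not always enough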). The conditions noted are these: CellTiter-Glo, 72 h, at 10 µM; for differential viability (reversal): stronger effect = higher value.
Experiment [7] can be described thus: yeast transport mutant growth inhibition pilot in 384-well plates, post-Golgi transport modulator project (AID 636; in the data active means inhibition above about 31%). Conditions: absorbance 615 nm, about 18 h, stronger effect = higher value.
Experiment [8] in a line: growth suppression of yeast trafficking mutant, preliminary HTS, modulators of trafficking downstream of Golgi apparatus project, 1536-format plate, OD 615 nm (AID 637; in the data active means inhibition above about 30%). Conditions: yeast transport mutant growth, absorbance 615 nm, 18 h; stronger effect = higher value.
Where [9] appears, read: H69AR cells + 2 uM doxorubicin, measured here: viability with 2 uM doxorubicin, stronger effect = lower value.
Where [10] appears, read: H69AR cells, compound alone cytotoxicity.

Activity calls are given as the source filed them.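 How the source made its calls, unless noted: active means Her2 level under about 52% in both replicate screens, with viability over 70% of control (limit read from the data); inconclusive means Her2 under the limit in one screen only, or viability under 70%; inactive means Her2 level above the set limit.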

The term viability denotes a read-out of living cells in per cent, often relative to untreated cells. For orientation: inhibition means the change of the read-out against control, counted positive when it falls. Regarding `COc1cc(-c2nnc(SCC(=O)c3ccc(C)cc3)o2)cc(OC)c1OC`, the viability in experiment [1] was 90%; in experiment [3], 90% (inactive); in experiment [4], 64.8% (inactive); in experiment [5], 74.5% (inactive); in experiment [6] (setting [9]) it was 94.2%; in experiment [6] (setting [10]), 74.5%. The Her2 level in experiment [2] is 97.5% (inactive). The differential viability (reversal) in experiment [6] (H69AR cells + 2 uM doxorubicin) was -19.7% (inactive). The inhibition was -1.45% (inactive) in experiment [7] and 0.16% (inactive) in experiment [8].

Take `CN(C(=O)COC(=O)C1CCN(S(=O)(=O)c2cccs2)CC1)C1CCS(=O)(=O)C1` (stereo not given): the viability in experiment [1] is 118%; in experiment [3], 118% (inactive); in experiment [4], 94.9% (inactive); in experiment [5], 99.8% (inactive); in experiment [6] (setting [9]) it was 87.2%; in experiment [6] (setting [10]), 99.8%. Also, the Her2 level in experiment [2] was 127% (inactive). The differential viability (reversal) in experiment [6] (H69AR cells + 2 uM doxorubicin) is 12.6% (inactive). The figures for the inhibition in experiment [7] and in experiment [8] were -4.4% (inactive) and -7.74% (inactive), respectively.

Take `COCC(=O)N(Cc1ccc(OC)cc1)Cc1nc2ccccc2c(=O)[nH]1`: the viability in experiment [1] was 126%; in experiment [3], 126% (inactive); in experiment [4], 83.6% (inactive); in experiment [5], 86.2% (inactive); in experiment [6] (setting [9]), 100%; in experiment [6] (setting [10]), 86.2%. Further, the Her2 level in experiment [2] is 108% (inactive). The differential viability (reversal) in experiment [6] (H69AR cells + 2 uM doxorubicin) was -13.9% (inactive). Besides, the inhibition is -5.66% (inactive) in experiment [7] and 5% (inactive) in experiment [8].

Consider `CCOC(=O)CSc1nnc(-c2ccccc2OC)o1`, for which the viability was 116% in experiment [1]; 116% (inactive) in experiment [3]; 80.2% (inactive) in experiment [4]; 94.8% (inactive) in experiment [5]; 106% in experiment [6] (setting [9]); 94.8% in experiment [6] (setting [10]). For the same compound, in experiment [2], the Her2 level is 96% (inactive). The differential viability (reversal) in experiment [6] (H69AR cells + 2 uM doxorubicin) is -11% (inactive). Moreover, the inhibition in experiment [7] was -6.44% (inactive); in experiment [8], -6.51% (inactive).

For the compound `Fc1ccc(NCc2nnc(SCc3nnc(-c4ccccc4)o3)n2CC2CCCO2)cc1` (stereo not given), the viability in experiment [1] is 96.5%; in experiment [3], 96.5% (inactive); in experiment [4] it was 97.8% (inactive); in experiment [5], 78.9% (inactive); in experiment [6] (setting [9]) it was 97.3%; in experiment [6] (setting [10]) it was 78.9%. The Her2 level in experiment [2] is 109% (inactive). In experiment [6] (H69AR cells + 2 uM doxorubicin), the differential viability (reversal) was -18.4% (inactive). Moreover, the inhibition in experiment [7] was -0.54% (inactive); in experiment [8] it was 15.4% (inactive).

As to `C#CCN1C(=O)C(O)(CC(=O)c2cccc(OC)c2)c2ccccc21` (stereo not given), the viability is 100% in experiment [1]; 100% (inactive) in experiment [3]; 93.3% (inactive) in experiment [4]; 21.7% (active) in experiment [5]; 38.3% in experiment [6] (setting [9]); 21.7% in experiment [6] (setting [10]). In experiment [2], the Her2 level is 84% (inactive). Further, the differential viability (reversal) in experiment [6] (H69AR cells + 2 uM doxorubicin) was -16.6% (inactive). In addition, the inhibition in experiment [7] is -7.03% (inactive); in experiment [8], 1.67% (inactive).

For `Cc1cc(C(=O)CN2C(=O)c3ccccc3C2=O)c(C)n1Cc1cccs1`, the viability in experiment [1] is 122%; in experiment [3], 122% (inactive); in experiment [4], 111% (inactive); in experiment [5], 86.3% (inactive); in experiment [6] (setting [9]), 83%; in experiment [6] (setting [10]), 86.3%. For the same compound, in experiment [2], the Her2 level is 99% (inactive). Also, in experiment [6] (H69AR cells + 2 uM doxorubicin), the differential viability (reversal) is 3.23% (inactive). The inhibition in experiment [7] is -9.45% (inactive); in experiment [8], 0% (inactive).

Take `CCOC(=O)N1CCC(NC(=O)CCc2c(C)nc3c(c(C)nn3C(C)(C)C)c2C)CC1`: the viability in experiment [1] was 91%; in experiment [3] it was 91% (inactive); in experiment [4], 82.2% (inactive); in experiment [5] it was 85.1% (inactive); in experiment [6] (setting [9]), 83.9%; in experiment [6] (setting [10]) it was 85.1%. The Her2 level in experiment [2] is 78.5% (inactive). For the same compound, in experiment [6] (H69AR cells + 2 uM doxorubicin), the differential viability (reversal) is 1.25% (inactive). In addition, the inhibition in experiment [7] is -4.61% (inactive); in experiment [8] it was -3.02% (inactive).

With `Cc1csc(SCc2nc3sc4c(c3c(=O)[nH]2)CCC4)n1`, the viability in experiment [1] was 116%; in experiment [3], 116% (inactive); in experiment [4] it was 103% (inactive); in experiment [5] it was 87.8% (inactive); in experiment [6] (setting [9]) it was 86%; in experiment [6] (setting [10]) it was 87.8%. Further, in experiment [2], the Her2 level was 122% (inactive). Moreover, in experiment [6] (H69AR cells + 2 uM doxorubicin), the differential viability (reversal) is 1.88% (inactive). The inhibition in experiment [7] is -6.16% (inactive); in experiment [8], 0% (inactive).

Regarding `CCn1c(SCC(=O)Nc2nnc(C)s2)nnc1-c1ccncc1`, the viability in experiment [1] is 112%; in experiment [3] it was 112% (inactive); in experiment [4], 107% (inactive); in experiment [5], 95.5% (inactive); in experiment [6] (setting [9]), 91.4%; in experiment [6] (setting [10]) it was 95.5%. The Her2 level in experiment [2] is 76% (inactive). Also, the differential viability (reversal) in experiment [6] (H69AR cells + 2 uM doxorubicin) was 4.15% (inactive). Further, the inhibition in experiment [7] is -7.43% (inactive); in experiment [8] it was 6.17% (inactive).

On to `Cc1cnc(C(=O)OCC(=O)Nc2ccc(Cl)cc2Cl)cn1`, for which the viability in experiment [1] was 89.5%; in experiment [3] it was 89.5% (inactive); in experiment [4] it was 90.5% (inactive); in experiment [5] it was 103% (inactive); in experiment [6] (setting [9]), 86.3%; in experiment [6] (setting [10]), 103%. For the same compound, the Her2 level in experiment [2] was 100% (inactive). In experiment [6] (H69AR cells + 2 uM doxorubicin), the differential viability (reversal) was 16.4% (inactive). Moreover, the figures for the inhibition in experiment [7] and in experiment [8] were -8.49% (inactive) and 2.38% (inactive), respectively.

For `O=C(CSc1ncnc2c1oc1ccccc12)NCc1ccco1`, the viability in experiment [1] was 140%; in experiment [3], 140% (inactive); in experiment [4] it was 83.7% (inactive); in experiment [5], 76.4% (inactive); in experiment [6] (setting [9]) it was 82.1%; in experiment [6] (setting [10]), 76.4%. In addition, in experiment [2], the Her2 level was 60% (inactive). Also, the differential viability (reversal) in experiment [6] (H69AR cells + 2 uM doxorubicin) was -5.7% (inactive). Also, the inhibition in experiment [7] was -6.27% (inactive); in experiment [8], 2.62% (inactive).

In the case of `CCC(NS(=O)(=O)c1ccc(C)cc1)C(=O)N1CCC2(O)CCCCC2C1` (stereo not given), the viability was 94% in experiment [1]; 94% (inactive) in experiment [3]; 90.7% (inactive) in experiment [4]; 94.5% (inactive) in experiment [5]; 88.6% in experiment [6] (setting [9]); 94.5% in experiment [6] (setting [10]). In addition, the Her2 level in experiment [2] was 105% (inactive). Also, the differential viability (reversal) in experiment [6] (H69AR cells + 2 uM doxorubicin) is 5.91% (inactive). Also, the inhibition in experiment [7] was -3.2% (inactive); in experiment [8], -1.8% (inactive).

Turning to `COc1cccc(NC(=O)Nc2cccs2)c1`, the viability is 93% in experiment [1]; 93% (inactive) in experiment [3]; 75% (inactive) in experiment [4]; 79.5% (inactive) in experiment [5]; 78.1% in experiment [6] (setting [9]); 79.5% in experiment [6] (setting [10]). Also, in experiment [2], the Her2 level is 79% (inactive). Also, the differential viability (reversal) in experiment [6] (H69AR cells + 2 uM doxorubicin) is 1.41% (inactive). Also, the values for the inhibition in experiment [7] and in experiment [8] were -6.53% (inactive) and -2.3% (inactive), respectively.
